From ChEMBL document CHEMBL1221207, “Expanding the promiscuity of a natural-product glycosyltransferase by directed evolution” (Nat Chem Biol, 2007)
Residue numbers refer to the chain shown, from its start. Names and notes keep the numbering of the source.

T1: Oleandomycin glycosyltransferase (Streptomyces antibioticus) (UniProt Q53685)
T1 sequence (whole entry): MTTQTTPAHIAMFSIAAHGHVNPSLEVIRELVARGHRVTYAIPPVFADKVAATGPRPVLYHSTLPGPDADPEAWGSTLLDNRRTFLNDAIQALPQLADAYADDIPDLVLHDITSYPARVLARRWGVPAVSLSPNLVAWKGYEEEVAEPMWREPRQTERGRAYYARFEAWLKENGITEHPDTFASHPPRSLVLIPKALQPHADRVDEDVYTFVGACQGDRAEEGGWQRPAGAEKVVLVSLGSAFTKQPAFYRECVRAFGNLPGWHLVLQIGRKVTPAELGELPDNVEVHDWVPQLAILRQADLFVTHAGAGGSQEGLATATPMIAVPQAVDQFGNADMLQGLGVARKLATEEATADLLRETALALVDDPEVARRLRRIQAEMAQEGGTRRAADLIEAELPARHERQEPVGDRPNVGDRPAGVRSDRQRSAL

T2: Oleandomycin glycosyltransferase (Streptomyces antibioticus), Q53685 [P67T]
T2 sequence (whole entry): T1 sequence (whole entry) with P67T

T3: Oleandomycin glycosyltransferase (Streptomyces antibioticus), Q53685 [A242V]
T3 sequence (whole entry): T1 sequence (whole entry) with A242V

T4: Oleandomycin glycosyltransferase (Streptomyces antibioticus), Q53685 [P67T,S132F,A242V]
T4 sequence (whole entry): T1 sequence (whole entry) with P67T, S132F, A242V

B1: Oleandomycin glycosyltransferase (Streptomyces antibioticus), Q53685 (protein)
chain: T1 sequence (whole entry)
B2: Oleandomycin glycosyltransferase (Streptomyces antibioticus), Q53685 P67T,S132F,A242V (protein)
chain: T1 sequence (whole entry) with P67T, S132F, A242V

Legend:
[1] = target: T1, Oleandomycin glycosyltransferase (Streptomyces antibioticus); assay: Activity at Streptomyces antibioticus wild-type OleD assessed as as rate of glucoside formation measured as nanomoles of product formed per minute per mg of enzyme
[2] = system: T2, Oleandomycin glycosyltransferase (Streptomyces antibioticus), Q53685 [P67T]; assay: Activity of Streptomyces antibioticus OleD P67T mutant assessed as as rate of glucoside formation measured as nanomoles of product formed per minute per mg of enzyme
[3] = target: T1, Oleandomycin glycosyltransferase (Streptomyces antibioticus); assay: Activity of Streptomyces antibioticus OleD […] mutant assessed as as rate of glucoside formation measured as nanomoles of product formed per minute per mg of enzyme
[4] = system: T3, Oleandomycin glycosyltransferase (Streptomyces antibioticus), Q53685 [A242V]; assay: Activity of Streptomyces antibioticus OleD A242V mutant assessed as as rate of glucoside formation measured as nanomoles of product formed per minute per mg of enzyme
[5] = system: T4, Oleandomycin glycosyltransferase (Streptomyces antibioticus), Q53685 [P67T,S132F,A242V]; assay: Activity of Streptomyces antibioticus OleD P67T/S132F/A242V mutant assessed as as rate of glucoside formation measured as nanomoles of product formed per minute per mg of enzyme
[6] = substrate: Cc1cc(=O)oc2cc(O)ccc12; assay: Ratio of Kcat to Km for Streptomyces antibioticus wild-type OleD assessed as as rate of glucoside formation using varying compound concentration by enzyme kinetics assay
Outline: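 Wild-type OleD steady-state kinetics with 4-methylumbelliferone as the variable acceptor, up to 10 mM (its solubility limit in water/DMSO), and UDP-glucose as donor. Read-out was the rate of glucoside formation. kcat/Km was obtained by linear regression of rate against acceptor concentration.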

[7] = substrate: Cc1cc(=O)oc2cc(O)ccc12; assay: Activity of Streptomyces antibioticus wild-type OleD assessed as as rate of glucoside formation at 10 mM using varying NDP sugar UDP-glucose concentration by enzyme kinetics assay
Outline: (§1)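 Steady-state kinetics of wild-type OleD glucosylating the acceptor 4-methylumbelliferone to its 7-O-glucoside, with the acceptor fixed at 10 mM and donor UDP-glucose as the variable substrate. Apparent donor kinetic parameters were taken from the rate versus UDP-glucose concentration data.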

[8] = substrate: Cc1cc(=O)oc2cc(O)ccc12; assay: Ratio of Kcat to Km for Streptomyces antibioticus wild-type OleD assessed as as rate of glucoside formation at 10 mM using varying NDP sugar UDP-glucose concentration by enzyme kinetics assay; outline: as §1
[9] = substrate: Cc1cc(=O)oc2cc(O)ccc12; assay: Activity of Streptomyces antibioticus OleD P67T/S132F/A242V mutant assessed as as rate of glucoside formation using varying compound concentration by enzyme kinetics assay
Outline: (§2)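 Steady-state kinetics with the acceptor 4-methylumbelliferone as the variable substrate and UDP-Glc as donor. The acceptor limit was its solubility in water/DMSO, 10 mM. Apparent Km and kcat were derived from the saturation curve.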

[10] = substrate: Cc1cc(=O)oc2cc(O)ccc12; assay: Ratio of Kcat to Km for Streptomyces antibioticus OleD P67T/S132F/A242V mutant assessed as as rate of glucoside formation using varying compound concentration by enzyme kinetics assay; outline: as §2
[11] = substrate: Cc1cc(=O)oc2cc(O)ccc12; assay: Activity of Streptomyces antibioticus OleD P67T/S132F/A242V mutant assessed as rate of glucoside formation at 10 mM using varying NDP sugar UDP-glucose concentration by enzyme kinetics assay
Outline: (§3)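 Steady-state kinetics with donor UDP-Glc varied at a fixed concentration of the acceptor 4-methylumbelliferone. The result was reported as an apparent donor Km, with kcat from the same analysis.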

[12] = substrate: Cc1cc(=O)oc2cc(O)ccc12; assay: Ratio of Kcat to Km for Streptomyces antibioticus OleD P67T/S132F/A242V mutant assessed as rate of glucoside formation at 10 mM using varying NDP sugar UDP-glucose concentration by enzyme kinetics assay; outline: as §3

Row | Molecule | Activity [1] | Activity [2] | Activity [3] | Activity [4] | Activity [5] | further results
1 | O=c1c(O)c(-c2ccc(O)cc2)oc2cc(O)cc(O)c12 | 13.2 nmol/min | 99.9 nmol/min | 23 nmol/min | 15.3 nmol/min | 28 nmol/min | –
2 | O=c1c(-c2ccc(O)cc2)coc2cc(O)ccc12 | 4.2 nmol/min | 16 nmol/min | 5.5 nmol/min | 8.5 nmol/min | 24 nmol/min | –
3 | CO[C@H]1C[C@H](O[C@H]2[C@H](C)[C@@H](O[C@@H]3O[C@H](C)C[C@H](N(C)C)[C@H]3O)[C@@H](C)C[C@@]3(CO3)C(=O)[C@H](C)[C@@H](O)[C@@H](C)[C@@H](C)OC(=O)[C@@H]2C)O[C@@H](C)[C@@H]1O | 700 nmol/min | 200 nmol/min | 1490 nmol/min | 70 nmol/min | 13 nmol/min | –
4 | O=C(O)c1cc2ccc(O)cc2oc1=O | 0.01 nmol/min | 0.022 nmol/min | 0.022 nmol/min | 0.01 nmol/min | 0.62 nmol/min | –
5 | O=C(O)Cc1cc(=O)oc2cc(O)ccc12 | – | 0.22 nmol/min | 0.08 nmol/min | 0.16 nmol/min | 3.6 nmol/min | –
6 | CC(C)=CCc1cc(C(=O)Nc2c(O)c3ccc(O)c(C)c3oc2=O)ccc1O | 0.24 nmol/min | 0.65 nmol/min | 0.49 nmol/min | 0.33 nmol/min | 1.14 nmol/min | –
7 | O=c1c(-c2ccc(O)cc2)coc2cc(O)cc(O)c12 | 3.4 nmol/min | 28.8 nmol/min | 8.8 nmol/min | 14.1 nmol/min | 26 nmol/min | –
8 | B1 | – | – | – | – | – | kcat/Km [6]: 3 M⁻¹ s⁻¹; Km [7]: 300 µM; kcat [7]: 0.00867 s⁻¹; kcat/Km [8]: 28.8 M⁻¹ s⁻¹
9 | B2 | – | – | – | – | – | Km [9]: 140 µM; kcat [9]: 0.0247 s⁻¹; kcat/Km [10]: 177 M⁻¹ s⁻¹; Km [11]: 0.03 min⁻¹; kcat [11]: 0.0215 s⁻¹; kcat/Km [12]: 717 M⁻¹ s⁻¹
